The nature of experiment [1]: Inhibition of synthetic amyloid beta42 oligomer formation by Western blot. The procedure, abridged:
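Aβ42 (NaOH stock, 45 µM final) incubated in PBS pH 7.4, 0.02% sodium azide at room temperature without stirring for 5 days, with compound at 300 µM in DMSO; vehicle controls at 1% DMSO. Aliquots were mixed 1:1 with 2x SDS sample buffer, boiled 5 min, and run on 4-20% Tris-HCl gels. The gels were transferred to nitrocellulose and probed with A11 anti-oligomer antibody, with 6E10 also used.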

Experiment [2] is described as follows: Inhibition of synthetic amyloid beta-42 oligomerization by ELISA.
Experiment [3] is described as follows: Inhibition of synthetic amyloid beta-42 fibrillation at 30 uM by ThT fluorescence analysis relative to control. The procedure, abridged: (§1)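 Aβ42 (45 µM final) from 2 mM NaOH stock, sonicated, diluted into 10 mM HEPES, 100 mM NaCl, 0.02% sodium azide, pH 7.4; stirred at room temperature 4 days with compound in DMSO (controls 1% DMSO). Aliquot mixed with 3 µM ThT; ex 442 nm, em 482 nm; corrected with parallel protein-free reactions; triplicate, % of control.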

A short description of experiment [4]: Inhibition of synthetic amyloid beta42 fibrillation at 300 uM by ThT fluorescence analysis relative to control. An outline of the steps: as §1
Experiment [5] can be described thus: Inhibition of synthetic amyloid beta-42 fibrillation at 300 uM by light scattering analysis relative to control. An outline of the steps:
(§2)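 Aβ42 (45 µM final) from 2 mM NaOH stock, diluted into 10 mM HEPES, 100 mM NaCl, 0.02% sodium azide, pH 7.4; stirred at room temperature 4 days with compound in DMSO (controls 1% DMSO). Turbidity at 400 nm, corrected by the 400 nm reading of supernatant after 14,000 rpm, 30 min centrifugation; triplicate, relative to control.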

A short description of experiment [6]: Inhibition of synthetic amyloid beta-42 fibrillation at 30 uM by light scattering analysis relative to control. An outline of the steps:
as §2

Structures can show the parent of a compound that is named as a salt. Activity calls are given as the source filed them. No cut-off for these calls is given here.

Consider `CN(C)[C@@H]1C(O)=C(C(=O)NCN2CCCC2)C(=O)[C@@]2(O)C(O)=C3C(=O)c4c(O)cccc4[C@@](C)(O)[C@H]3C[C@@H]12` [ROLITETRACYCLINE], for which the result in experiment [1] was inactive. This molecule displayed an IC50 in experiment [2] of 1.87 µM. The like results for `O=C1C=CC(=O)c2c(O)cccc21` [JUGLONE] were, in that order, “Active” and 67.6 µM.

Consider `COc1ccc2c(c1)c(CC(=O)O)c(C)n2C(=O)c1ccc(Cl)cc1` [INDOMETHACIN], for which the IC50 in experiment [2] came to 958 µM.

For the molecule `C1CCSC1` [TETRAHYDROTHIOPHENE], the result in experiment [1] was Active. Besides, the IC50 in experiment [2] came out at 122 µM. With `COc1cc(/C=C/C(=O)CC(=O)/C=C/c2ccc(O)c(OC)c2)ccc1O` [CURCUMIN], the IC50 in experiment [2] was 361 µM. Turning to `O=C(c1ccccc1O)c1ccccc1O` [2,2'-DIHYDROXYBENZPHENONE], in experiment [2], the IC50 came out at 244 µM. As to `O=C1C=Cc2ccccc2C1=O` [1,2-NAPHTHOQUINONE], the outcome in experiment [1] was inactive. In experiment [2], 11.5 µM corresponded to half-maximal inhibition (IC50). CETRIMIDE [listing 1 of 2 here]: the result in experiment [1] and in experiment [5] was inactive. In addition, the inhibition in experiment [3] worked out at 112%; in experiment [4], 0.7%. In the case of `CNc1ccc2nc3ccc(N)cc3[s+]c2c1` [AZURE C], the result in experiment [1] was inactive. Besides, inhibition in experiment [2] was half-maximal at 0.09 µM (IC50). As to “N,N,N-trimethylhexadecan-1-aminium bromide”, the outcome in experiment [1] and in experiment [5] was inactive. In addition, the inhibition was found to be 9.8% in experiment [3] and 0.5% in experiment [4]. In experiment [6], the result was Active. With `C=C1c2c(Cl)ccc(O)c2C(=O)C2=C(O)[C@]3(O)C(=O)C(C(N)=O)=C(O)[C@@H](N(C)C)[C@@H]3[C@@H](O)[C@H]12.O=C(O)c1cc(S(=O)(=O)O)ccc1O` [MECLOCYCLINE SULFOSALICYLATE], the result in experiment [1] was inactive. Further, in experiment [2], the IC50 stood at 0.25 µM. The like results for `CO[C@H]1/C=C/O[C@@]2(C)Oc3c(C)c(O)c4c(O)c(cc(O)c4c3C2=O)NC(=O)/C(C)=C\C=C\[C@H](C)[C@H](O)[C@@H](C)[C@@H](O)[C@@H](C)[C@H](OC(C)=O)[C@@H]1C` [RIFAMYCIN] were, in that order, “inactive” and 31.6 µM.

In the case of `Nc1c(/N=N/c2ccc(-c3ccc(/N=N/c4cc(S(=O)(=O)O)c5ccccc5c4N)cc3)cc2)cc(S(=O)(=O)O)c2ccccc12` [CONGO RED], the outcome in experiment [1] was inactive. For the same molecule, in experiment [2], the IC50 was determined as 10 µM. The like results for `COc1cccc2c1C(=O)c1c(O)c3c(c(O)c1C2=O)C[C@@](O)(C(C)=O)C[C@@H]3O[C@H]1C[C@H](N)[C@H](O)[C@H](C)O1` [DAUNORUBICIN HYDROCHLORIDE] were, in that order, “inactive” and 7.48 µM. Turning to `OCCN1CCN(CCCN2c3ccccc3Sc3ccc(Cl)cc32)CC1` [PERPHENAZINE], the IC50 in experiment [2] worked out at 26.1 µM. On the same count and under the same terms, for `COc1ccc2nc3cc(Cl)ccc3c(NC(C)CCCN(CCCl)CCCl)c2c1` (stereo not given) the value was 2050 µM. For the molecule `COc1cccc(C=O)c1O`, the outcome in experiment [1] was inactive. The molecule further registered an IC50 in experiment [2] of 6.15 µM. The matching figures for `COc1cc(-c2ccc(/N=N/c3ccc4c(S(=O)(=O)O)cc(S(=O)(=O)O)c(N)c4c3O)c(OC)c2)ccc1/N=N/c1ccc2c(S(=O)(=O)O)cc(S(=O)(=O)O)c(N)c2c1O` [CHICAGO SKY BLUE SODIUM]: “inactive” and 2.58 µM. Molecule CETRIMIDE [listing 2 of 2 here] registered an IC50 in experiment [2] of 15.9 µM. The same measure, in the same setting: next, `O=S1(=O)OC(c2ccc(O)cc2)(c2ccc(O)cc2)c2ccccc21` [PHENOLSULFONPHTHALEIN]: 426 µM; `CCN(CC)c1ccc2c(-c3ccccc3C(C)=O)c3ccc(=[N+](CC)CC)cc-3oc2c1`: 310 µM. On the same count and under the same terms, for `O=C(O)c1ccccc1-c1c2cc(Br)c(=O)c(Br)c-2oc2c(Br)c(O)c(Br)cc12` [EOSIN Y SODIUM] the value was 2790 µM. Consider `CCN(CCO)c1ccc(/N=N/c2sc3cc(OC)ccc3[n+]2C)cc1` [BASIC BLUE 41], for which, in experiment [1], the outcome was inactive. The midpoint of inhibition in experiment [2], the IC50, lay at 0.12 µM. The like results for `CC(Cc1ccc(O)c(O)c1)C(C)Cc1ccc(O)c(O)c1` (stereo not given) [NORDIHYDROGUAIARETIC ACID] were, in that order, “inactive” and 14.5 µM. The matching figures for `O=c1c(O)c(-c2cc(O)c(O)c(O)c2)oc2cc(O)cc(O)c12` [MYRICETIN]: “Active” and 107 µM.

Take `O=c1cc2oc3cc(O)c(-c4ccc(O)cc4O)cc3nc-2cc1-c1ccc(O)cc1O` [LACMOID]: in experiment [1], the outcome was inactive. The same molecule returned a half-inhibitory concentration (IC50) in experiment [2] of 25.5 µM.

For `Cc1ccc2ccc3ccc(C)nc3c2n1` [NEOCUPROINE], the result in experiment [1] was inactive. In experiment [2], this molecule came in with an IC50 of 17.4 µM.

These data come from ChEMBL document CHEMBL1143831, “Small molecule inhibitors of aggregation indicate that amyloid beta oligomerization and fibrillization pathways are independent and distinct” (J Biol Chem, 2007).
